Test results as given in article PMC9464004 (Drug Design, Development and Therapy, 2022).
Like-named read-outs stand apart in the source and are kept apart here.

Tests used:
Chinese healthy subjects [1] = format: in vivo, human
Outline: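 Safety population comprised all randomized subjects receiving ≥1 double-blind dose (200 or 400 mg daily test compound or placebo, 8 days), analysed by treatment received. TEAEs were counted from first dose to study end and graded by NCI-CTCAE. Vital signs, ECG and local-lab haematology, coagulation, biochemistry, serology, urinalysis and pregnancy tests were monitored. Summaries were descriptive, with no significance testing.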

[2] = format: in vivo, human; conditions: for CL/F: mean ± SD
Outline: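 Healthy Chinese adults took 200 or 400 mg test compound once daily for 8 days. Blood was drawn pre/post-dose Day 1, pre-dose Days 2–8 and post-dose Day 8. Parent and main metabolite were measured by validated LC-MS/MS after protein precipitation, with deuterated internal standards. Linear ranges: 2.00–2000 and 10.0–10,000 ng/mL. Noncompartmental analysis used trapezoidal AUC. CL/F came from AUCtau. Below-limit values counted as zero.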

[3] = cited from earlier work
SGLT2 = conditions: cited from earlier work
Chinese healthy subjects [4] = assay: 24-hour urinary glucose excretion; format: in vivo, human
Outline: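 Randomized, double-blind, placebo-controlled study in healthy Chinese adults given 200 or 400 mg test compound or placebo orally once daily before the first meal for 8 days. Post-dose urine was pooled over 24 h in 0–8 h and 8–24 h fractions on Day 1 and Day 8. Glucose was assayed centrally, with results withheld from investigators, and reported as absolute excretion.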

[5] = tested on: healthy volunteers in the United States; conditions: achieved at the 300mg dose, study LX4211-1-101; cited from earlier work
[6] = across sotagliflozin treatment groups
[7] = sotagliflozin 200 mg qd, 8 days, N=9
[8] = sotagliflozin 400 mg qd, 8 days, N=9
[9] = co-administered with food (high fat/high caloric)

## CCOc1ccc(Cc2cc([C@@H]3O[C@H](SC)[C@@H](O)[C@H](O)[C@H]3O)ccc2Cl)cc1 [Sotagliflozin]
Chinese healthy subjects [1]; 200 mg and 400 mg per day, 8 days
  tolerability: well tolerated
Chinese healthy subjects [1]; 200mg sotagliflozin, none increased from baseline ≥25%
  PCSAs of QRS interval >110 ms, number of subjects: 2
Chinese healthy subjects [1]; AE in 1 subject (400 mg group)
  asymptomatic alanine aminotransferase (ALT) increase: < 2 × upper limit of normal (ULN)
Chinese healthy subjects [1]; [6]
  constipation, number of subjects: 1
  dizziness, number of subjects: 2
  folliculitis, number of subjects: 1
Chinese healthy subjects [1]; [7]
  TEAE: Blood phosphorus increased: 1 (11.1%) n (%)
  TEAE: Chest discomfort: 1 (11.1%) n (%)
  TEAE: Dizziness: 1 (11.1%) n (%)
  TEAE: Folliculitis: 1 (11.1%) n (%)
  TEAE: Petechiae: 1 (11.1%) n (%)
  TEAE: Proteinuria: 1 (11.1%) n (%)
  TEAE: White blood cell count decreased: 1 (11.1%) n (%)
Chinese healthy subjects [1]; sotagliflozin 400 mg group, 1 subject
  increased blood ketone body (TEAE value): 0.61 mmol/L
Chinese healthy subjects [1]; [8]
  TEAE: Alanine aminotransferase increased: 1 (11.1%) n (%)
  TEAE: Asthenia: 1 (11.1%) n (%)
  TEAE: Blood ketone body increased: 1 (11.1%) n (%)
  TEAE: Blood urine present: 1 (11.1%) n (%)
  TEAE: Constipation: 1 (11.1%) n (%)
  TEAE: Dermatitis: 1 (11.1%) n (%)
  TEAE: Dizziness: 1 (11.1%) n (%)
  TEAE: Haemorrhoidal haemorrhage: 1 (11.1%) n (%)
  TEAE: Headache: 1 (11.1%) n (%)
  TEAE: Mouth ulceration: 1 (11.1%) n (%)
Chinese healthy subjects [1]; sotagliflozin groups (200 and 400 mg)
  TEAEs considered treatment-related by the Investigator: 44.4%
[2]; 200 or 400 mg qd for 8 days
  degree of accumulation: less than 2 fold
[2]; Day 1, 200 to 400 mg
  estimated increase for AUCtau for a 2-fold increase between doses: 2.02 fold
  estimated increase for Cmax for a 2-fold increase between doses: 1.56 fold
[2]; Day 8, 200 to 400 mg
  estimated increase for AUCtau for a 2-fold increase between doses: 1.70 fold
  estimated increase for Cmax for a 2-fold increase between doses: 1.89 fold
[2]; human, plasma, oral, 400 mg, Mean t1/2z, range over 200 and 400 mg dose levels, Day 8
  half-life: 20.5 to 22.4 h
[2]; sotagliflozin 200 mg qd, Day 8
  CL/F: 267 L/h
[2]; sotagliflozin 400 mg qd, Day 8
  CL/F: 307 L/h
[3]; EMA data, European-American populations
  accumulation index at steady state: about 2
[3]; [9]
  Cmax with food compared to fasted condition: ~2.5 fold
  total exposure with food compared to fasted condition: ~1.5 fold
SGLT2
  selectivity for SGLT2 than that for SGLT1: 20 fold
Chinese healthy subjects [4]; sotagliflozin 200 mg qd, Day 1, mean (±SD)
  24-hour UGE: 188.17 (±51.957) mmol
Chinese healthy subjects [4]; sotagliflozin 200 mg qd, Day 8, mean ± SD
  24-hour UGE: 213.02 (±67.216) mmol
Chinese healthy subjects [4]; sotagliflozin 400 mg qd, Day 1, mean (±SD)
  24-hour UGE: 250.18 (±38.063) mmol
Chinese healthy subjects [4]; sotagliflozin 400 mg qd, Day 8, mean ± SD
  24-hour UGE: 263.90 (±56.665) mmol
[5]
  maximum 24 h UGE: 44 g
